Hits are enriched below; roughly 9.8% of the tested compounds scored in any of these assays.
PMI activator: activators of human PMI, primary screen, biochemical, fluorescence intensity, near-Km mannose 6-phosphate; hit rate 0.005% among 190,000; purified human PMI, coupled resazurin fluorescence, 20 min; active compounds read high; 1 = vehicle control, 0 substrate-free wells; AID 1214, 2008; Mannose-6-phosphate isomerase (Homo sapiens), P34949; activation factor at 20 µM;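 active = activation factor of 2 or more at 20 µM, relative to plate controls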
WT yeast gro inh: growth inhibition of WT strain, primary screen, mitochondrial fusion inhibitor project, WT and mutant strains, chemical genetic. mitochondrial fusion phenotypic screen. inhibition, % at 10 µM. hit rate 2.1% among 190,000. AID 1362, 2008; in the data active = inhibition above about 58%; tested in S. cerevisiae
PMI act hi M6P: human PMI activators, high substrate, primary screen, biochemical, fluorescence intensity, near-saturating mannose 6-phosphate. Mannose-6-phosphate isomerase (Homo sapiens), P34949. coupled PMI enzyme assay, resazurin fluorescence, 20 min; active compounds read high; 1 = untreated enzyme, 0 = substrate-free blank. activation factor at 20 µM. hit rate 0.34% among 190,000. AID 1216, 2008;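 active = activation factor of 2 or more at 20 µM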
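Material: human phosphomannose isomerase with PGI, G6PDH, diaphorase coupling enzymes; amount: PMI at 15 ng/mL final; also added: Mannose-6-phosphate 1.0 mM (near-saturating) plus 0.22 mM NADP+; incubation: enzyme reaction with compound 20 min at room temperature; signal: resorufin fluorescence (Ex 544/Em 590 nm) from resazurin via diaphorase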
Lmaj promast: Leishmania major promastigote growth inhibition, primary screen; Leishmania major promastigotes, resazurin fluorescence viability; inhibition, % at 10 µM; hit rate 9% among 200,000; AID 1063, 2008; in the data active = inhibition above about 50%;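 also: promastigotes grown with compound for 44 hours at 28 °C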
m-calpain inh: inhibitors of pig calpain II, primary screen, biochemical, fluorogenic peptide substrate, 1536-well. inhibition, % at 16 µM. hit rate 0.37% among 220,000. purified calpain II, 30 min;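 active = inhibition above about 50%, limit read from the data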
Rad51 HR inh: human RAD51 strand exchange inhibitors, primary screen, biochemical, fluorescence; DNA repair protein RAD51 homolog 1 (Homo sapiens), Q06609; hRad51 DNA strand exchange, fluorescence dequenching; inhibition, % at 10 µM; hit rate 0.085% among 200,000; AID 1385, 2008;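 active = inhibition above 40% at the single screening dose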;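 also: 0% = DMSO control wells and 100% = blanks with heterologous ssDNA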
Target sequence (Q06609 whole entry, looked up): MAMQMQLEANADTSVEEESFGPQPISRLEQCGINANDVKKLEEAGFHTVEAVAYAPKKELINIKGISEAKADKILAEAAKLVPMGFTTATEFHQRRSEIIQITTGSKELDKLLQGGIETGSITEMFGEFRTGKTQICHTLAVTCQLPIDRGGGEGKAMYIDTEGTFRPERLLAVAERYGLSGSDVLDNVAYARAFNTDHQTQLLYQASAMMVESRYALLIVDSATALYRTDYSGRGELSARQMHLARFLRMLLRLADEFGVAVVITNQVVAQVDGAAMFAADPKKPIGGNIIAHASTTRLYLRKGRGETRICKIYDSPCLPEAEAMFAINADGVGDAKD
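Material: human Rad51–ssDNA filaments; Probe or stimulus: labelled 47-mer dsDNA for strand exchange; Doses: single 10 µM dose; Incubation: 37 °C 15-min filament assembly, 30-min compound preincubation, 15-min exchange; Technique: FRET fluorescence dequenching, excitation 485 nm, emission 520 nm; Measure: Fluorescence-based percent inhibition, control- and blank-normalised; Benchmarks: plate control and blank wells.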
* marks the source's active call; other numbers are inactive results; x = not tested or not shown.

SMILES | PMI activator | WT yeast gro inh | PMI act hi M6P | Lmaj promast | m-calpain inh | Rad51 HR inh
CCCCC(=O)NNC(=S)NCc1ccccc1 | 1.1 | -12.3 | 1.1 | -1.5 | -16.7 | 2.1
COC(=O)C1C(=O)NCC1c1ccccc1 (stereo not drawn) | 1 | 93.8* | 1.1 | -7.5 | -4.1 | x
O=S(=O)(CCN1CCN(C(c2ccccc2)c2ccccc2)CC1)C(F)(F)F | 0.9 | -2.0 | 0.8 | 35.0 | -1.6 | 4.4
CCc1cc2cc(C)cc(C)c2nc1Cl | 0.9 | -7.3 | 1 | 0.1 | -23.5 | 13.2
CN1CCc2nc3sc(C(=O)C45CC6CC(CC(C6)C4)C5)c(N)c3cc2C1 | 1.2 | 10.7 | 1.4 | 95.8* | 3.8 | x
COc1ccc(NC(=O)CCC(=O)N(Cc2ccc(OC)c(OC)c2)c2nccs2)c(OC)c1 | x | 4.2 | x | -1.6 | -6.2 | 8.5
Cc1ccc(C(=O)NNC(=S)NC(=O)COc2ccccc2)cc1 | 1 | 84.2* | 1.2 | -2.0 | 14.7 | x
CCOC(=O)Cc1c(Sc2ccccc2)c2ccccc2n1C | 0.9 | 66.3* | 1 | -0.9 | 11.9 | 3.9
Cc1cccc2cc(CN(Cc3ccco3)C(c3nnnn3CCc3ccccc3)C(C)C)c(=O)[nH]c12 (stereo not drawn) | 1 | 24.6 | 1 | 87.2* | -77.5 | 7.5
CN1C(CC(=O)c2ccccc2)CCCC1CC(O)c1ccccc1 (stereo not drawn) | 1 | -40.9 | 1 | 89.7* | -9.7 | -1.9
Clc1ccc(OCCCN2CCCC2)cc1Cl | 0.9 | 4.2 | 1 | 91.2* | -11.3 | 5.1
CCNC(=O)NC(=O)C(C)Oc1ccc(Br)cc1Br (stereo not drawn) | 1.2 | 3.9 | 1.1 | 0.5 | 14.8 | 4.2
Cc1cccc(C)c1OCC(O)Cn1c2ccccc2c2ccccc21 (stereo not drawn) | 0.8 | 83.1* | 0.8 | 17.7 | 14.7 | 2.3
S=C1NC2(CCCC2)Nc2ccccc21 | 1.7 | -6.2 | 2.3* | -3.1 | -103.0 | -7.5
O=C(NC(=S)N1CCN(c2c(Cl)cccc2[N+](=O)[O-])CC1)c1cccs1 | 0.9 | 77.8* | 0.9 | 3.6 | 32.6 | -4.2
CCCOc1ccc(NC(=O)CC2C(=O)N(Cc3ccccc3)C(=S)N2Cc2cccs2)cc1 (stereo not drawn) | 0.8 | 41.1 | 0.8 | 64.9* | 25.9 | 23.6
CC1=C(C(=O)OCC2CCCO2)C(c2ccccc2)NC(=O)N1 (stereo not drawn) | 1.1 | 12.7 | 0.9 | -3.3 | -7.3 | -5.3
CCCCNS(=O)(=O)c1ccc2nc(SCC(N)=O)[nH]c2c1 | x | x | x | x | -16.1 | x
CCOc1ccccc1-n1c(=S)sc2c(=O)n(-c3ccccc3)c(=S)[nH]c21 | 0.9 | -3.6 | 0.9 | -4.1 | 24.3 | -8.1
Cn1nc([N+](=O)[O-])c(C(C#N)c2ccccn2)c(Cl)c1=O (stereo not drawn) | 0.9 | -14.9 | 0.7 | 100.3* | -148.9 | -36.6
O=C(Nc1nc2ccc(SC(F)F)cc2s1)c1ccc2c(c1)S(=O)(=O)c1ccccc1C2=O | 0.9 | 14.4 | 1 | 85.8* | -49.4 | 2.9
Nc1cc(C(=O)c2ccccc2)ccc1N1CCOCC1 | 1 | -17.9 | 1 | 53.7* | -2.7 | 5.1
C(=N\Nc1ncnc2sc3c(c12)CCC3)/c1ccncc1 | 1.1 | -2.5 | 1.2 | 65.9* | 16.4 | 6.5
COc1cc(CNC(C)(C)CO)cc(Br)c1OCc1ccc(Cl)cc1 | 0.9 | 41.4 | 0.8 | 98.3* | -2.9 | -2.7
CCOCCCNC(=S)NCCNc1nc2ccc(C)cc2cc1C#N | 1.5 | -4.3 | 2* | -3.7 | -72.2 | -7.0
C=C1CCC(C)C(C)(CCC2=CCOC2=O)C/C=C\C=C/1C(=O)O (stereo not drawn) | x | x | x | x | 13.0 | 0.5
Cc1cccc(NC(=O)C2CCCN2C(=O)NC2CCCCC2)c1 (stereo not drawn) | 0.9 | -7.0 | 0.9 | -1.2 | -15.4 | -0.6

Screening data as filed in PubChem.
